Here are results for eight molecules from ChEMBL document CHEMBL1157292, “(+)-agelasine D: improved synthesis and evaluation of antibacterial and cytotoxic activities” (J Nat Prod, 2006).

In one test the test system is L1210. Description: Cytotoxicity against mouse L1210 cells. It is filed as functional, cell-based.
Test [1] concerns Mycobacterium tuberculosis. Description: Antibacterial activity against Mycobacterium tuberculosis by standard broth microdilution technique. Type of test: functional. In general terms: Dilution methods test growth across graded concentrations, often in twofold steps.
Another test concerns Staphylococcus aureus. Nature of the test: Antibacterial activity against Staphylococcus aureus ATCC 25923 by standard broth microdilution technique. Type of test: functional. In outline:
(§1)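 Exponential-phase cultures were diluted to a final inoculum of 1 × 10⁶ CFU/mL and mixed 1:1 with serial dilutions made in double-distilled water. Medium was 2% bactopeptone water for S. aureus, E. coli and P. aeruginosa, and brain heart infusion broth for E. faecalis and S. pyogenes. Incubated at 37 °C overnight. MIC was the lowest concentration without visible growth. Gentamycin served as internal control.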

A further test has as its system Streptococcus pyogenes. Description: Antibacterial activity against Streptococcus pyogenes ATCC 19615 by standard broth microdilution technique. It is filed as functional. In outline:
as §1

Another test concerns Enterococcus faecalis. Nature of the test: Antibacterial activity against Enterococcus faecalis by standard broth microdilution technique. It is filed as functional. In outline: as §1
In the next test the test system is Escherichia coli. Description: Antibacterial activity against Escherichia coli ATCC 25922 by standard broth microdilution technique. It is filed as functional. In a few lines: as §1
The next test relates to Pseudomonas aeruginosa. Description: Antibacterial activity against Pseudomonas aeruginosa ATCC 27853 by standard broth microdilution technique. It is filed as functional. In outline: as §1
In the next test the test system is Bacteroides fragilis. Nature of the test: Antibacterial activity against Bacteroides fragilis DSM 2151 by standard broth microdilution technique. Type of test: functional. In outline: (§2)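 Strains kept at -80 °C and grown on blood agar at 35 °C for 24 h before testing. DMSO stocks were serially 2-fold diluted in reduced Wilkins-Chalgren broth to final 0.125–32 μg/mL. Colony suspension was set to 0.5 McFarland and diluted 1:10 (~1.5 × 10⁷ CFU/mL); 10 μL was added per well, in triplicate. Incubated anaerobically at 35 °C for 48 h. MIC was the lowest concentration without visible growth. Tests were repeated at least once.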

The test system of test [2] is Bacteroides thetaiotaomicron. Nature of the test: Antibacterial activity against Bacteroides thetaiotaomicron DSM 2255 by standard broth microdilution technique. It is filed as functional. In a few lines: as §2
Test [3] deals with U-937/GTB. Nature of the test: Cytotoxicity against human U937 GTB cells after 72 hrs by fluorometric microculture cytotoxicity assay. It is filed as functional, cell-based. In outline:
(§3)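 FMCA method: compounds dissolved in 10% DMSO were tested at 10 concentrations, 0.15625–80 μM, each in triplicate. Plates included solvent, medium, Triton X-100 and PBS controls. Cells were exposed for 72 h, washed with PBS, and incubated with FDA for 40 min. Fluorescence, proportional to living cells, gave a survival index at each concentration. Values are mean ± SEM of triplicates, fitted by nonlinear regression.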

The nature of test [4]: Cytotoxicity against human RPMI 8226/s cells after 72 hrs by fluorometric microculture cytotoxicity assay. It is filed as functional, cell-based. The conditions noted are these: RPMI8226/S. In a few lines: as §3
A short description of test [5]: Cytotoxicity against human CEM/s cells after 72 hrs by fluorometric microculture cytotoxicity assay. Type of test: functional, cell-based. In a few lines:
as §3

The test system of test [6] is ACHN. Nature of the test: (§4) Cytotoxicity against multidrug-resistant human ACHN cells after 72 hrs by fluorometric microculture cytotoxicity assay. Type of test: functional, cell-based. In outline:
as §3

Test [7] deals with ACHN. The description is as §4. Type of test: functional, cell-based. In a few lines: as §3
The source holds these as a separate data set.

Test [8] deals with U-937/GTB. Nature of the test: Cytotoxicity against human U937 GTB cells at 80 uM after 72 hrs by fluorometric microculture cytotoxicity assay. It is filed as functional, cell-based. In a few lines: as §3
The species named for a further test is Homo sapiens. Description: Cytotoxicity against human RPMI 8226/s cells at 80 uM after 72 hrs by fluorometric microculture cytotoxicity assay. It is filed as functional, cell-based. In outline: as §3
Another test concerns CEM/s. Description: Cytotoxicity against human CEM/s cells at 80 uM after 72 hrs by fluorometric microculture cytotoxicity assay. Type of test: functional, cell-based. In a few lines: as §3

In brackets after ≈: the same amount, converted by molar mass. Activity calls are given as the source filed them. No cut-off for these calls is given here. A value given as a limit tells only on which side of the number the result lay.

In the test with L1210, `C/C(=C\Cn1c[n+](C)c2ncnc(N)c21)CC[C@@]1(C)[C@H](C)CC[C@@]2(C)C(COC(=O)c3cc(Br)c[nH]3)=CCC[C@@H]12` yielded an IC50 of 4.8 µM.
On to `C=C1CC[C@H]2C(C)(C)CCC[C@]2(C)[C@H]1CC/C(C)=C/Cn1c[n+](C)c2nc[n-]/c(=N\OC)c21`, for which the MIC in test [1] is > 6.25 µg/mL; in the test with Staphylococcus aureus, 2 µg/mL (≈ 4.43 µM); with Streptococcus pyogenes, 2 µg/mL (≈ 4.43 µM); with Enterococcus faecalis, 8 µg/mL (≈ 17.7 µM); with Escherichia coli, 8 µg/mL (≈ 17.7 µM); against Pseudomonas aeruginosa it was 32 µg/mL (≈ 70.8 µM). Moreover, the MIC (with Bacteroides fragilis; in test [2]) was 4 µg/mL (≈ 8.86 µM) in each case. Further, the IC50 with U-937/GTB [3] was 1.03 µM; in test [4], 0.2 µM; in [5] it was 2.33 µM; with ACHN [6], 8.01 µM.
On to `COc1cccc2c1C(=O)c1c(O)c3c(c(O)c1C2=O)C[C@@](O)(C(=O)CO)C[C@@H]3O[C@H]1C[C@H](N)[C@H](O)[C@H](C)O1` [DOXORUBICIN], for which the IC50 in test [4] stood at 0.13 µM; in [5], 0.18 µM.
Consider `CO[C@H]1/C=C/O[C@@]2(C)Oc3c(C)c(O)c4c(O)c(c(/C=N/N5CCN(C)CC5)c(O)c4c3C2=O)NC(=O)/C(C)=C\C=C\[C@H](C)[C@H](O)[C@@H](C)[C@@H](O)[C@@H](C)[C@H](OC(C)=O)[C@@H]1C` [RIFAMPIN], for which the MIC in test [1] turned out to be 0.25 µg/mL (≈ 0.304 µM).
As to `C=C1CC[C@H]2C(C)(C)CCC[C@]2(C)[C@H]1CC/C(C)=C/Cn1c[n+](C)c2nc[n-]/c(=N\OC(C)(C)C)c21`, the outcome in the test on ACHN [7], with U-937/GTB [8], in the test filed under Homo sapiens and with CEM/s was inactive. Moreover, the MIC in test [1] was 3.13 µg/mL (≈ 6.34 µM); against Staphylococcus aureus, 6 µg/mL (≈ 12.2 µM); in the test on Escherichia coli it was 32 µg/mL (≈ 64.8 µM); against Bacteroides fragilis, 4 µg/mL (≈ 8.1 µM); in test [2], 4 µg/mL (≈ 8.1 µM). In addition, the IC50 (in the test with U-937/GTB [3]; in test [4]; in [5]; in the test on ACHN [6]) was > 80 µM each time.
Take `Cc1ncc([N+](=O)[O-])n1CCO` [METRONIDAZOLE]: the minimal inhibitory concentration (MIC) against Bacteroides fragilis turned out to be 0.5 µg/mL (≈ 2.92 µM); in test [2], 1 µg/mL (≈ 5.84 µM).
On to `C=C1CC[C@H]2C(C)(C)CCC[C@]2(C)[C@H]1CC/C(C)=C/Cn1c[n+](C)c2ncnc(N)c21.[Cl-]`, for which the MIC in test [1] is > 6.25 µg/mL; against Staphylococcus aureus it was 1 µg/mL; in the test on Streptococcus pyogenes, 2 µg/mL; against Enterococcus faecalis, 8 µg/mL; against Escherichia coli, 8 µg/mL; with Pseudomonas aeruginosa, 16 µg/mL. For the same molecule, the MIC turned out to be 16 µg/mL in the test with Bacteroides fragilis and 8 µg/mL in test [2]. Besides, the IC50 is 5.59 µM in the test with U-937/GTB [3], 3.7 µM in [4], 4.68 µM in test [5] and 25 µM in the test with ACHN [6].
In the case of `CC(=O)O[C@H]1C(=O)[C@@]2(C)[C@H]([C@H](OC(=O)c3ccccc3)[C@]3(O)C[C@H](OC(=O)[C@H](O)[C@@H](NC(=O)c4ccccc4)c4ccccc4)C(C)=C1C3(C)C)[C@]1(OC(C)=O)CO[C@@H]1C[C@@H]2O` [PACLITAXEL], the IC50 in [4] and in test [5] was 0.007 µM throughout.

By IC50 is commonly meant the concentration that gives 50% inhibition. The MIC is the lowest concentration that inhibits growth of the organism. The low end stands for inhibition by little substance, the high end for a need for much substance.
